ChEMBL document CHEMBL1154156, “Natural tanshinone-like heterocyclic-fused ortho-quinones from regioselective Diels-Alder reaction: synthesis and cytotoxicity evaluation” (Eur J Med Chem, 2009)

How the values were obtained:
[1] = Cytotoxicity against human GLC82 cells after 48 hrs by MTT assay; assay type: functional, cell-based
How it was run: (§1)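 Human cells (GLC-82 lung adenocarcinoma; CNE2 nasopharyngeal carcinoma) were seeded at 1×10⁴ per well and incubated overnight. They were then exposed for 48 h to increasing compound concentrations (0–100). MTT (5 mg/mL stock) was added for 4 h at 37 °C, and unconverted MTT was removed before plate-reader absorbance. Runs were in quadruplicate, with viability as % of untreated control. IC50 is the concentration reducing mean viability to 50%.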

[2] = Cytotoxicity against human CNE2 cells after 48 hrs by MTT assay; assay type: functional, cell-based, CNE-2; how it was run: as §1
[3] = Homo sapiens, GLC82, 48 h, read-out: IC50
[4] = Homo sapiens, CNE-2, 48 h, read-out: IC50

| SMILES | IC50 [1, 3] | IC50 [2, 4] | IC50 ([1]; glc82) | IC50 ([2]; cne-2) |
| --- | --- | --- | --- | --- |
| CC(=O)Nc1c(C)cc(C)c2c1C(=O)C(=O)c1c(-c3ccc(Cl)cc3)coc1-2 | 6 µM | 9.2 µM |  |  |
| CC(=O)Nc1c(C)cc(C)c2c1C(=O)C(=O)c1c(-c3ccc(Cl)cc3)csc1-2 | 7.5 µM | 6.8 µM |  |  |
| Cc1cc(C)c2c(c1)C(=O)C(=O)c1c(-c3ccc(F)cc3)coc1-2 |  |  | ND(Insoluble) | ND(Insoluble) |
| O=C1C(=O)c2c(-c3ccccc3)csc2-c2ccccc21 | 20.1 µM |  |  |  |
| O=C1C(=O)c2c(-c3ccc(Cl)cc3)coc2-c2cccc(N3C(=O)CCC3=O)c21 | 1.6 µM | 2 µM |  |  |
| CC(=O)Nc1c(C)cc(C)c2c1C(=O)C(=O)c1c(-c3ccccc3)csc1-2 | 5 µM | 4.1 µM |  |  |
| Cc1cc(C)c2c(c1)C(=O)C(=O)c1cc(C)oc1-2 |  |  | ND(Insoluble) | ND(Insoluble) |
| CC(=O)Nc1c(C)cc(C)c2c1C(=O)C(=O)c1c(-c3ccc(C)cc3)coc1-2 | 9.5 µM | 5.6 µM |  |  |
| CC(=O)Nc1c(C)cc(C)c2c1C(=O)C(=O)c1c(-c3ccc(C)c(C)c3)coc1-2 |  |  | ND(Insoluble) | ND(Insoluble) |
| CC(=O)Nc1c(C)cc(C)c2c1C(=O)C(=O)c1c(-c3ccccc3C)csc1-2 |  | 4.2 µM |  |  |
| Cc1cc(C)c2c(c1)C(=O)C(=O)c1c(-c3ccccc3)coc1-2 | > 25 µM | > 25 µM |  |  |
| CC(=O)Nc1c(C)cc(C)c2c1C(=O)C(=O)c1c(-c3ccc(F)cc3)coc1-2 | 8.9 µM |  |  |  |
| CC(=O)Nc1c(C)cc(C)c2c1C(=O)C(=O)c1c(-c3ccc(F)cc3)csc1-2 | 3.9 µM | 4.6 µM |  |  |
| CC(=O)Nc1c(C)cc(C)c2c1C(=O)C(=O)c1c(-c3ccccc3)coc1-2 | 7.2 µM | 4.8 µM |  |  |
| Cc1cc(C)c2c(c1)C(=O)C(=O)c1c(-c3ccc(C)c(C)c3)coc1-2 |  |  | ND(Insoluble) | ND(Insoluble) |
| Cc1ccc(-c2coc3c2C(=O)C(=O)c2cc(C)cc(C)c2-3)cc1 | 12 µM | 23.3 µM |  |  |
| Cc1cc(C)c2c(c1)C(=O)C(=O)c1c(-c3ccc(Cl)cc3)coc1-2 |  |  | ND(Insoluble) | ND(Insoluble) |
| CC[C@@]1(O)C(=O)OCc2c1cc1n(c2=O)Cc2cc3cc(O)ccc3nc2-1 [HYDROXYCAMPTOTHECIN] | 1.09 µM | 0.37 µM |  |  |
